{
  "source": "ChEMBL document CHEMBL1124614",
  "about": "“A carboxy-terminus truncated analogue of angiotensin II, [Sar1]angiotensin II-(1-7)-amide, provides an entry to a new class of angiotensin II antagonists” (J Med Chem, 1989)",
  "key": {"Canis familiaris": {"species": "Canis familiaris", "assay": "Antagonistic effect on aldosterone secretion by zona glomerulosa cells from canine adrenal glands", "assay_type": "functional", "conditions": "Canis lupus familiaris; Adrenal gland"}, "Rattus norvegicus [1]": {"test_system": "Rattus norvegicus", "assay": "Variation in mean arterial pressure produced by angiotensin II, 5 min after administration (dose: 60 ug/kg/min) in rats; 50/5", "assay_type": "functional, Artery", "outline": "(§1)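 Rats were anesthetized and ganglion-blocked. Antagonist was given by iv infusion in µg/kg per min. The pressor response to angiotensin II (30 ng/kg iv) was measured before infusion, during infusion, and 5, 10, 20, 40 and 60 min after it. Responses are given as % of the pre-infusion control, as mean ± SEM, with n = 4–6 rats.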"}, "Rattus norvegicus [2]": {"species": "Rattus norvegicus", "assay": "Concentration at which compound antagonizes increase in arterial pressure produced by angiotensin II", "conditions": "Artery"}, "Rattus norvegicus [3]": {"test_system": "Rattus norvegicus", "assay": "Variation in mean arterial pressure produced by angiotensin II, 60 min after administration (dose: 60 ug/kg/min) in rats; 91/5", "assay_type": "functional, Artery", "outline": "as §1"}, "Rattus norvegicus [4]": {"test_system": "Rattus norvegicus", "assay": "Variation in mean arterial pressure, produced by angiotensin II upon administration at 60 ug/kg/min in rats; 6/3", "assay_type": "functional, Artery", "outline": "as §1"}, "Oryctolagus cuniculus": {"species": "Oryctolagus cuniculus", "assay": "Tested for antagonist activity in rabbit aortic rings, pA2 values were determined from Schild plots.", "assay_type": "functional", "conditions": "Aorta, read-out: pA2 (converted)", "outline": "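Isolated rabbit aortic rings were used and contraction was recorded. Agonist activity was tested up to 10⁻⁵ M. For antagonism, angiotensin II concentration-response curves were run with and without three antagonist concentrations. pD2 was taken from the curves and pA2 from Schild plots fitted by least squares.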"}, "Rattus norvegicus [5]": {"test_system": "Rattus norvegicus", "assay": "Variation in mean arterial pressure produced by angiotensin II, 10 min after administration (dose: 60 ug/kg/min) in rats; 61/5", "assay_type": "functional, Artery", "outline": "as §1"}, "Rattus norvegicus [6]": {"test_system": "Rattus norvegicus", "assay": "Variation in mean arterial pressure produced by angiotensin II, 40 min after administration (dose: 60 ug/kg/min) in rats; 91/4", "assay_type": "functional, Artery", "outline": "as §1"}, "Rattus norvegicus [7]": {"test_system": "Rattus norvegicus", "assay": "Variation in mean arterial pressure produced by angiotensin II, 20 min after administration (dose: 60 ug/kg/min) in rats; 78/5", "assay_type": "functional, Artery", "outline": "as §1"}, "Rattus norvegicus [8]": {"test_system": "Rattus norvegicus", "assay": "Variation in mean arterial pressure produced by angiotensin II, 5 min after administration (dose 10 ug/kg/min) in rats; 29/5", "assay_type": "functional, Artery", "outline": "as §1"}, "Rattus norvegicus [9]": {"test_system": "Rattus norvegicus", "assay": "Variation in mean arterial pressure, produced by angiotensin II upon administration at 10 ug/kg/min in rats", "assay_type": "functional, Artery", "outline": "as §1"}, "Rattus norvegicus [10]": {"test_system": "Rattus norvegicus", "assay": "Variation in mean arterial pressure produced by angiotensin II, 60 min after administration (dose 10 ug/kg/min) in rats; 94/6", "assay_type": "functional, Artery", "outline": "as §1"}, "Rattus norvegicus [11]": {"test_system": "Rattus norvegicus", "assay": "Variation in mean arterial pressure produced by angiotensin II, 20 min after administration (dose 10 ug/kg/min) in rats; 78/5", "assay_type": "functional, Artery", "outline": "as §1"}, "Rattus norvegicus [12]": {"test_system": "Rattus norvegicus", "assay": "Variation in mean arterial pressure produced by angiotensin II, 10 min after administration (dose 10 ug/kg/min) in rats; 50/5", "assay_type": "functional, Artery", "outline": "as §1"}, "Rattus norvegicus [13]": {"test_system": "Rattus norvegicus", "assay": "Variation in mean arterial pressure produced by angiotensin II, 40 min after administration (dose 10 ug/kg/min) in rats; 96/4", "assay_type": "functional, Artery", "outline": "as §1"}, "[14]": {"assay": "Rate constant was determined for the compound", "assay_type": "ADME"}, "Rattus norvegicus [15]": {"test_system": "Rattus norvegicus", "assay": "Variation in mean arterial pressure, produced by angiotensin II upon administration at 30 ug/kg/min in rats", "assay_type": "functional, Artery", "outline": "as §1"}, "Rattus norvegicus [16]": {"test_system": "Rattus norvegicus", "assay": "Variation in mean arterial pressure produced by angiotensin II, 40 min after administration (dose 30 ug/kg/min) in rats; 96/4", "assay_type": "functional, Artery", "outline": "as §1"}, "Rattus norvegicus [17]": {"test_system": "Rattus norvegicus", "assay": "Variation in mean arterial pressure produced by angiotensin II, 10 min after administration (dose 30 ug/kg/min) in rats; 63/3", "assay_type": "functional, Artery", "outline": "as §1"}, "Rattus norvegicus [18]": {"test_system": "Rattus norvegicus", "assay": "Variation in mean arterial pressure produced by angiotensin II, 20 min after administration (dose 30 ug/kg/min) in rats; 87/4", "assay_type": "functional, Artery", "outline": "as §1"}, "Rattus norvegicus [19]": {"test_system": "Rattus norvegicus", "assay": "Variation in mean arterial pressure produced by angiotensin II, 60 min after administration (dose 30 ug/kg/min) in rats; 97/3", "assay_type": "functional, Artery", "outline": "as §1"}, "Rattus norvegicus [20]": {"test_system": "Rattus norvegicus", "assay": "Variation in mean arterial pressure produced by angiotensin II, 5 min after administration (dose 30 ug/kg/min) in rats; 35/1", "assay_type": "functional, Artery", "outline": "as §1"}},
  "note": "Peptide text beside a SMILES is read from it.",
  "data": [
    {"compound": "CC(C)[C@H](NC(=O)[C@H](CCCN=C(N)N)NC(=O)[C@@H](N)CC(=O)O)C(=O)N[C@@H](Cc1ccc(O)cc1)C(=O)N[C@H](C(=O)N[C@@H](Cc1c[nH]cn1)C(=O)N1CCC[C@H]1C(=O)O)C(C)C", "note": "(H-DRVYVHP-OH)", "values": [
      {"measurement": "Concentration", "setting": "Canis familiaris", "value": 1, "unit": "mM"}
    ]},
    {"compound": "CC[C@H](C)[C@H](NC(=O)[C@H](Cc1ccc(O)cc1)NC(=O)[C@@H](NC(=O)[C@H](CCCN=C(N)N)NC(=O)CNC)C(C)C)C(=O)N[C@@H](Cc1c[nH]cn1)C(=O)N1CCC[C@H]1C(N)=O", "values": [
      {"measurement": "Control", "setting": "Rattus norvegicus [1]", "value": 50, "unit": "%"},
      {"measurement": "Concentration (ug min-1 kg-1)", "setting": "Rattus norvegicus [2]", "value": 60},
      {"measurement": "Control", "setting": "Rattus norvegicus [3]", "value": 91, "unit": "%"},
      {"measurement": "Control", "setting": "Rattus norvegicus [4]", "value": 6, "unit": "%"},
      {"measurement": "Kb", "setting": "Oryctolagus cuniculus", "value": 23.4, "unit": "nM"},
      {"measurement": "Control", "setting": "Rattus norvegicus [5]", "value": 61, "unit": "%"},
      {"measurement": "Control", "setting": "Rattus norvegicus [6]", "value": 91, "unit": "%"},
      {"measurement": "Control", "setting": "Rattus norvegicus [7]", "value": 78, "unit": "%"}
    ]},
    {"compound": "CNCC(=O)N[C@@H](CCCNC(=N)N)C(=O)N[C@H](C(=O)N[C@@H](Cc1ccc(O)cc1)C(=O)N[C@H](C(=O)N[C@@H](Cc1cnc[nH]1)C(=O)N1CCC[C@H]1C(=O)N[C@@H](C)C(=O)O)C(C)C)C(C)C", "note": "[SARALASIN]", "values": [
      {"measurement": "Control", "setting": "Rattus norvegicus [8]", "value": 29, "unit": "%"},
      {"measurement": "Control", "setting": "Rattus norvegicus [9]", "value": 0, "unit": "%"},
      {"measurement": "Control", "setting": "Rattus norvegicus [10]", "value": 94, "unit": "%"},
      {"measurement": "Control", "setting": "Rattus norvegicus [11]", "value": 78, "unit": "%"},
      {"measurement": "Control", "setting": "Rattus norvegicus [12]", "value": 50, "unit": "%"},
      {"measurement": "Control", "setting": "Rattus norvegicus [13]", "value": 96, "unit": "%"}
    ]},
    {"compound": "CC[C@H](C)[C@H](NC(=O)[C@H](Cc1ccc(O)cc1)NC(=O)[C@@H](NC(=O)[C@H](CCCNC(=N)N)NC(=O)[C@@H](N)CC(=O)O)C(C)C)C(=O)N[C@@H](Cc1cnc[nH]1)C(=O)N1CCC[C@H]1C(=O)N[C@@H](Cc1ccccc1)C(=O)O", "note": "[ANGIOTENSIN II]", "values": [
      {"measurement": "pD2", "setting": "[14]", "value": 8.98}
    ]},
    {"compound": "CC[C@H](C)[C@H](NC(=O)[C@H](Cc1ccc(OC)cc1)NC(=O)[C@@H](NC(=O)[C@H](CCCN=C(N)N)NC(=O)CNC)C(C)C)C(=O)N[C@@H](Cc1c[nH]cn1)C(=O)N1CCC[C@H]1C(=O)N[C@@H](Cc1ccccc1)C(=O)O", "values": [
      {"measurement": "Control", "setting": "Rattus norvegicus [15]", "value": 0, "unit": "%"},
      {"measurement": "Control", "setting": "Rattus norvegicus [16]", "value": 96, "unit": "%"},
      {"measurement": "Control", "setting": "Rattus norvegicus [17]", "value": 63, "unit": "%"},
      {"measurement": "Control", "setting": "Rattus norvegicus [18]", "value": 87, "unit": "%"},
      {"measurement": "Control", "setting": "Rattus norvegicus [19]", "value": 97, "unit": "%"},
      {"measurement": "Control", "setting": "Rattus norvegicus [20]", "value": 35, "unit": "%"}
    ]}
  ]
}
